This passage reports IC50, Activity and viability results from ChEMBL document CHEMBL3351319, “Synthesis, biological evaluation and 3D-QSAR study of novel 4,5-dihydro-1H-pyrazole thiazole derivatives as BRAF(V⁶⁰⁰E) inhibitors” (Bioorg Med Chem, 2015).

For test [1], the system named is MCF7. Briefly: Antiproliferative activity against human MCF7 cells after 48 hrs by MTT assay. In kind it is functional, cell-based. The note with it: MCF7, 48 h. Put shortly: (§1)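 Cells grown to log phase in RPMI 1640 with 10% FBS, seeded at 2 × 10^4 cells/mL and left 24 h at 37 °C, 5% CO2. Compounds added at pre-set concentrations, sorafenib as positive control, 48 h exposure. MTT (2.5 mg/mL in PBS) added for 4 h, then SDS-isobutanol-HCl extraction overnight at 37 °C. OD read at 570 nm. Three replicate wells per concentration, each assay run at least three times.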
Background: Formazan colour is commonly taken as a measure of viable cells.

Test [2] can be described thus: Antiproliferative activity against human WM266.4 cells after 48 hrs by MTT assay. In kind it is functional, cell-based. To be noted: WM 266-4, 48 h. Put shortly:
as §1

The nature of test [3]: Inhibition of full-length GST-tagged mouse BRAF V600E mutant using MEK1 as substrate preincubated for 1 hr. In outline: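 Mouse full-length GST-tagged BRAF V600E (7.5 ng) pre-incubated 1 h at room temperature with compound in assay dilution buffer. Reaction started by adding 200 ng His-tagged full-length human MEK1, 200 µM ATP (0.8 µCi hot ATP) and 30 mM MgCl2, then run 25 min at room temperature. Quenched with LDS buffer and heated 5 min at 70 °C. Products separated on 4-12% gel, which was dried and read on a phosphor screen. No-enzyme and no-inhibitor controls included, triplicate.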

Test [4] concerns WM 266-4. The test can be described thus: Induction of apoptosis in human WM266.4 cells assessed as early apoptotic cells at 3 uM after 48 hrs using annexin V-FITC/PI by flow cytometry (reference value: 5.79 %). In kind it is functional. Background: In flow cytometry, cells or beads pass a laser one at a time.
Test [5] deals with MCF7. The test can be described thus: Induction of apoptosis in human MCF7 cells assessed as necrotic cells at 3 uM after 48 hrs using annexin V-FITC/PI by flow cytometry (reference value: 0.29 %). The format is functional.
Test [6] concerns WM 266-4. Briefly: Induction of apoptosis in human WM266.4 cells assessed as early apoptotic cells at 1 uM after 48 hrs using annexin V-FITC/PI by flow cytometry (reference value: 5.79 %). The format is functional.
Test [7] concerns MCF7. The test can be described thus: Induction of apoptosis in human MCF7 cells assessed as late apoptotic cells at 3 uM after 48 hrs using annexin V-FITC/PI by flow cytometry (reference value: 5.12 %). The format is functional.
Test [8] deals with WM 266-4. Briefly: Induction of apoptosis in human WM266.4 cells assessed as late apoptotic cells at 3 uM after 48 hrs using annexin V-FITC/PI by flow cytometry (reference value: 6.56 %). The format is functional.
Test [9] relates to WM 266-4. The test can be described thus: Induction of apoptosis in human WM266.4 cells assessed as necrotic cells at 3 uM after 48 hrs using annexin V-FITC/PI by flow cytometry (reference value: 1.26 %). The format is functional.
Test [10] deals with WM 266-4. Briefly: Induction of apoptosis in human WM266.4 cells assessed as late apoptotic cells at 1 uM after 48 hrs using annexin V-FITC/PI by flow cytometry (reference value: 6.56 %). The format is functional.
The test system of test [11] is WM 266-4. The test can be described thus: Induction of apoptosis in human WM266.4 cells assessed as necrotic cells at 1 uM after 48 hrs using annexin V-FITC/PI by flow cytometry (reference value: 1.26 %). The format is functional.
In test [12] the test system is WM 266-4. The test can be described thus: Induction of apoptosis in human WM266.4 cells assessed as viable cells at 3 uM after 48 hrs using annexin V-FITC/PI by flow cytometry (reference value: 86.39 %). In kind it is functional. To be noted: WM 266-4, 48 h, read-out: Activity.
Test [13] has as its system MCF7. Briefly: Induction of apoptosis in human MCF7 cells assessed as late apoptotic cells at 1 uM after 48 hrs using annexin V-FITC/PI by flow cytometry (reference value: 5.12 %). In kind it is functional.
In test [14] the test system is MCF7. Briefly: Induction of apoptosis in human MCF7 cells assessed as viable cells at 1 uM after 48 hrs using annexin V-FITC/PI by flow cytometry (reference value: 91.07 %). The format is functional. To be noted: MCF7, 48 h, read-out: Activity.
The subject of test [15] is MCF7. The test can be described thus: Induction of apoptosis in human MCF7 cells assessed as early apoptotic cells at 1 uM after 48 hrs using annexin V-FITC/PI by flow cytometry (reference value: 3.52 %). In kind it is functional.
Test [16] concerns MCF7. The test can be described thus: Induction of apoptosis in human MCF7 cells assessed as viable cells at 3 uM after 48 hrs using annexin V-FITC/PI by flow cytometry (reference value: 91.07 %). The note with it: MCF7, 48 h, read-out: Activity. The format is functional.
Test [17] has as its system MCF7. The test can be described thus: Induction of apoptosis in human MCF7 cells assessed as early apoptotic cells at 3 uM after 48 hrs using annexin V-FITC/PI by flow cytometry (reference value: 3.52 %). In kind it is functional.
Test [18] relates to MCF7. The test can be described thus: Induction of apoptosis in human MCF7 cells assessed as necrotic cells at 1 uM after 48 hrs using annexin V-FITC/PI by flow cytometry (reference value: 0.29 %). The format is functional.
Test [19] has as its system WM 266-4. The test can be described thus: Induction of apoptosis in human WM266.4 cells assessed as viable cells at 1 uM after 48 hrs using annexin V-FITC/PI by flow cytometry (reference value: 86.39 %). The format is functional. To be noted: WM 266-4, 48 h, read-out: Activity.

The IC50 is the concentration that inhibits the measured activity by half. As to `COc1ccc(C2=NN(c3nc(-c4ccc(Br)cc4)cs3)C(c3cccs3)C2)cc1` (centres undefined), the IC50 stood at 21200 nM in the test on MCF7 [1], 5870 nM in test [2] and 4010 nM in test [3].
The like results for `Clc1ccc(C2=NN(c3nc(-c4ccccc4)cs3)C(c3cccs3)C2)cc1` (centres undefined) were, in that order, 190 nM, 2190 nM and 90 nM.
The like results for `COc1ccc(C2=NN(c3nc(-c4ccccc4)cs3)C(c3cccs3)C2)cc1` (centres undefined) were, in that order, 9010 nM, 2120 nM and 1110 nM.
On to `Brc1ccc(C2=NN(c3nc(-c4ccc(Br)cc4)cs3)C(c3cccs3)C2)cc1` (centres undefined), for which the IC50 in the test on MCF7 [1] worked out at 28300 nM; in [2], 13000 nM; in test [3], 8870 nM.
The like results for `Fc1ccc(C2=NN(c3nc(-c4ccc(C(F)(F)F)cc4)cs3)C(c3cccs3)C2)cc1` (centres undefined) were, in that order, 1330 nM, 5120 nM and 1010 nM.
For `COc1ccc(-c2csc(N3N=C(c4ccc(Br)cc4)CC3c3cccs3)n2)cc1` (centres undefined) the same measures were 680 nM, 2010 nM and 80 nM.
The like results for `COc1ccc(-c2csc(N3N=C(c4ccc(Cl)cc4)CC3c3cccs3)n2)cc1` (centres undefined) were, in that order, 2480 nM, 1310 nM and 190 nM.
As for `Fc1ccc(C2=NN(c3nc(-c4ccccc4)cs3)C(c3cccs3)C2)cc1` (centres undefined), the values for the half-inhibitory concentration (IC50) (with MCF7 [1]; in [2]; in test [3]) were 2340 nM, 170 nM and 670 nM, respectively.
The like results for `COc1ccc(-c2csc(N3N=C(c4ccc(F)cc4)CC3c3cccs3)n2)cc1` (centres undefined) were, in that order, 14200 nM, 4420 nM and 5120 nM.
The like results for `Clc1ccc(C2=NN(c3nc(-c4ccc(Br)cc4)cs3)C(c3cccs3)C2)cc1` (centres undefined) were, in that order, 14700 nM, 1450 nM and 4780 nM.
For the molecule `Cc1ccc(C2=NN(c3nc(-c4ccccc4)cs3)C(c3cccs3)C2)cc1` (centres undefined), the IC50 in the test on MCF7 [1] was 18600 nM; in test [2], 7520 nM; in test [3] it was 3880 nM.
The like results for `Brc1ccc(C2=NN(c3nc(-c4ccccc4)cs3)C(c3cccs3)C2)cc1` (centres undefined) were, in that order, 6790 nM, 1870 nM and 2190 nM.
Regarding `FC(F)(F)c1ccc(-c2csc(N3N=C(c4ccc(Cl)cc4)CC3c3cccs3)n2)cc1` (centres undefined), the Activity is listed as 47.19% in the test on WM 266-4 [4]; 3.54% with MCF7 [5]; 14.13% in the test on WM 266-4 [6]; 33.01% in the test with MCF7 [7]; 38.25% with WM 266-4 [8]; 3.54% in the test with WM 266-4 [9]. Moreover, the Activity in the test on WM 266-4 [10] was 17.54%; in the test on WM 266-4 [11], 0.09%; in the test with MCF7 [13], 27.25%; in the test on MCF7 [15], 39.15%; in the test with MCF7 [17], 43.69%; with MCF7 [18] it was 1.2%. Moreover, the IC50 in the test on MCF7 [1] stood at 160 nM; in [2], 120 nM; in test [3], 50 nM. The viability at 3 µM in the test with WM 266-4 [12] was determined as 11%; in the test on MCF7 [16], 19.8%. In addition, the viability at 1 µM stood at 32.4% in the test on MCF7 [14] and 68.2% in the test on WM 266-4 [19].
`COc1ccc(C2=NN(c3nc(-c4ccc(C(F)(F)F)cc4)cs3)C(c3cccs3)C2)cc1` (centres undefined): the half-inhibitory concentration (IC50) stood at 45700 nM in the test with MCF7 [1], 8110 nM in test [2] and 10900 nM in [3].
The like results for `CNC(=O)c1cc(Oc2ccc(NC(=O)Nc3ccc(Cl)c(C(F)(F)F)c3)cc2)ccn1` [SORAFENIB] were, in that order, 190 nM, 60 nM and 30 nM.
The like results for `Fc1ccc(C2=NN(c3nc(-c4ccc(Br)cc4)cs3)C(c3cccs3)C2)cc1` (centres undefined) were, in that order, 8280 nM, 220 nM and 1860 nM.
The like results for `Cc1ccc(C2=NN(c3nc(-c4ccc(C(F)(F)F)cc4)cs3)C(c3cccs3)C2)cc1` (centres undefined) were, in that order, 31500 nM, 2110 nM and 6180 nM.
For the molecule `FC(F)(F)c1ccc(-c2csc(N3N=C(c4ccc(Br)cc4)CC3c3cccs3)n2)cc1` (centres undefined), the 50% inhibitory concentration (IC50) came out at 7810 nM with MCF7 [1], 27400 nM in [2] and 2090 nM in test [3].
For `Cc1ccc(C2=NN(c3nc(-c4ccc(Br)cc4)cs3)C(c3cccs3)C2)cc1` (centres undefined) the same measures were 2010 nM, 18400 nM and 560 nM.
Take `COc1ccc(C2=NN(c3nc(-c4ccc(OC)cc4)cs3)C(c3cccs3)C2)cc1` (centres undefined): the IC50 is 16200 nM in the test on MCF7 [1], 31600 nM in test [2] and 5230 nM in [3].
The like results for `COc1ccc(-c2csc(N3N=C(c4ccc(C)cc4)CC3c3cccs3)n2)cc1` (centres undefined) were, in that order, 4770 nM, 3770 nM and 110 nM.
